Shown are actives, neighbours in structure and some others; about 1.4% of the full set was active somewhere.
SIAE inh: inhibitors of human sialic acid acetylesterase SIAE. Q9HAT2. SIAE FP-Rh probe binding, fluorescence polarization. inhibition, % at 9.66 µM. actives 0.69% (n = 370,000). AID 1053197;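 active means inhibition above a cutoff: mean of compounds within the control limits plus 3 SD of those, cut at about 17% in these data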
Target sequence (Q9HAT2 whole entry, looked up): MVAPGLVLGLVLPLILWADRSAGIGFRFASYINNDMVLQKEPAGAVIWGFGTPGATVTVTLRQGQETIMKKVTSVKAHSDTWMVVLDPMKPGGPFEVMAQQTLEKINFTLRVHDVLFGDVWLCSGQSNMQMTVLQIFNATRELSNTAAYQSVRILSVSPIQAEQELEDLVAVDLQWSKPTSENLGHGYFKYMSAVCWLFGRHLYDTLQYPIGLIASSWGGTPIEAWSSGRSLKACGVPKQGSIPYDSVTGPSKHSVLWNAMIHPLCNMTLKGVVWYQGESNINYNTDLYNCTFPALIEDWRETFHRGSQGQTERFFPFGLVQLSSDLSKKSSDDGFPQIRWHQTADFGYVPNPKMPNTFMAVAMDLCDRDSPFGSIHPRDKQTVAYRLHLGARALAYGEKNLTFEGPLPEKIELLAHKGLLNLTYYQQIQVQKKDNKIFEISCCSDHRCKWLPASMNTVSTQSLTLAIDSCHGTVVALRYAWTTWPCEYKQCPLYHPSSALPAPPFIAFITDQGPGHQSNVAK
HTRA1 inhibitor: inhibitors of human serine peptidase HTRA1; recombinant HTRA1, FP-rhodamine activity-based probe, fluorescence polarization; actives 0.5% (n = 340,000); Q92743; inhibition, % at 5.96 µM; in the data active means inhibition above about 36%
RBBP9 inh: inhibitors of human serine hydrolase RBBP9 | O75884 | recombinant RBBP9, FP-Rh probe fluorescence polarization | inhibition, % at 7.94 µM | actives 0.2% (n = 220,000) | AID 1515;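 active means inhibition above the campaign mean of all tested compounds plus 3 SD, cut at about 14% in these data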
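System: RBBP9 protein / Quantity: 2.5 µM RBBP9 dispensing solution, before mixing / Also added: Serine-hydrolase probe FP-Rh, 375 nM pre-mixing / Dosing: 7.94 µM single dose, 0.794% DMSO / Timing: enzyme-compound preincubation 30 min, then probe labeling 45 min, 25 °C / Signal: FP readout at 525/598 nm / Controls: DMSO-treated enzyme wells and wells lacking RBBP9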
ABHD4 inh: inhibitors of mouse ABHD4; Q8VD66; purified mABHD4, FP-Rh probe fluorescence polarization; actives 0.54% (n = 370,000); inhibition, % at 8.92 µM;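 active means inhibition exceeding the mean over every tested compound plus 3 SD, cut at about 30% in these data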
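Test system: mABHD4 protein; Read-out basis: % inhibition; Incubation: 45 min + 60 min at 25 °C; Repeats: single replicate; Technique: fluorescence polarization with parallel and perpendicular emission, 525/598 nm; Compound: 8.92 µM, single dose; Benchmarks: full inhibition S159A mutant plus DMSO, zero as sample-well median.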
ABHD4 confirm: ABHD4 (mouse) inhibition, FP confirmation. shares compounds with ABHD4 inh. purified mABHD4, FP-Rh probe fluorescence polarization. inhibition, % at 8.92 µM. actives 55% (n = 1,800). AID 720658;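 active means mean inhibition across replicates above the hit cutoff set in the primary screen, cut at about 30% in these data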
A number is an active result; 0 = inactive; - = not tested or not shown.

SMILES	SIAE inh	HTRA1 inhibitor	RBBP9 inh	ABHD4 inh	ABHD4 confirm
COc1cc(O)cc2cc3c(c(O)c12)C(=O)CC(C)(O)O3 (configuration not stated)	0	0	-	38.1	0
CCC(C)Sc1cc(-c2nc3ccccn3c2NC2CCCCC2)ccc1OC (configuration not stated)	0	0	-	47.3	44.9
Cc1cccc(C)c1NC(=O)C(CCc1ccccc1)n1c(=O)c(-c2cc3ccccc3[nH]2)nc2ccccc21 (configuration not stated)	0	-	-	0	-
COc1cccc(/C=C2/SC(=S)N(CCCC(=O)Nc3ccc(O)cc3)C2=O)c1	0	0	-	0	-
COC(=O)[C@]12C[C@H](CC(=O)NCc3ccc(C)o3)C(=O)N(Cc3cccc4ccccc34)C1=C[C@H](COCc1ccccc1)O[C@@H]2C	0	-	-	0	-
Cc1ccc(-c2cc(C(=O)NN=Cc3cccc4ccccc34)[nH]n2)cc1C	0	-	-	0	-
CCOC(=O)c1ccc(CC(=O)c2ccc(O)cc2O)o1	0	0	0	0	-
CC(c1c[nH]c2ccccc12)c1cn(C)c2ccccc12 (configuration not stated)	0	-	-	0	-
O=C1NC(=O)C2(CCCCC2C2CCCCC2)N1 (configuration not stated)	0	0	-	0	-
CCOc1cc(S(=O)(=O)n2cc(-c3ccc(F)cc3)c(N)n2)cc(OCC)c1OCC	0	0	0	48.5	65.5
C[C@H]1[C@@H](c2ccccc2)Oc2ccc(Cl)cc2S(=O)(=O)N1Cc1cccc(F)c1	0	-	-	0	-
COc1ccc(S(=O)(=O)N2CCCC(N(C)CCc3ccccc3)C2)cc1OC (configuration not stated)	0	0	-	0	-
O=C(CNc1cccc2ccccc12)N/N=C/C(Br)=C/c1ccccc1	0	0	0	31.8	0
CCOc1ccc(NS(=O)(=O)c2ccc(Cl)c(N=Nc3c(O)[nH]c(=S)[nH]c3=O)c2)cc1Br	0	0	-	39.4	52.1
N#Cc1c(Cl)nsc1NN	0	0	0	73	0
O=C(Nc1nnc([C@@H]2C[C@H](O)[C@@H](CO)O2)s1)c1ccc(Oc2ccccc2)cc1	0	-	-	0	-
CC(C)=C1C(=O)NN(c2ccc(C)c(Cl)c2)C1=O	0	0	0	36.9	0
COc1ccc(N2C(=O)CC(Nc3ccc(N4CCOCC4)cc3)C2=O)c(OC)c1 (configuration not stated)	30.5	0	0	48.8	0
CCOC(=O)C1=C(SCC)c2cc3c(n2C1=O)CCCC3	0	0	0	35.8	75.0
Cc1ccc(C2=CC(=O)C[C@H](c3ccc(Cl)cc3)C2)cc1	-	0	-	-	-
COC(=O)[C@]1(C)N[C@H](CN(C)C(=O)Nc2ccc(OC)cc2)[C@@H]2C(=O)N(Cc3ccccc3)C(=O)[C@@H]21	0	0	-	0	-
Cc1ccc(S(=O)(=O)N2CCCN(C(C)c3nc4ccccc4c(=O)[nH]3)CC2)cc1 (configuration not stated)	0	0	-	0	-
O=C(/C=C/Nc1ccc(Nc2ccccc2)cc1)c1cccs1	0	0	0	33.5	0
CC1=NN(c2ccccc2)C(=O)C1	0	0	0	0	-
O=C(NC1CCC1)c1ccc(C#CC2CC2)c[n+]1[O-]	0	-	-	0	-
SMILES	SIAE inh	HTRA1 inhibitor	RBBP9 inh	ABHD4 inh	ABHD4 confirm
CC1(C(=O)NCc2cccc(Cl)c2)Cc2c(-c3ccc4c(c3)OCO4)ccnc2O1 (configuration not stated)	0	-	-	0	-
CNc1ccc(/C=C(\CCC(=O)O)c2nc3ccccc3s2)cc1[N+](=O)[O-]	0	0	0	47.4	54.3
COc1ccc(Nc2nc(NC(C)(C)C)nc(N3CCCC3)n2)c(OC)c1	0	0	0	34	48
COc1ccc(C(=O)N/N=C/c2c[nH]c3ccccc23)cc1	0	0	-	0	-
CS(=O)(=O)N1CCN(c2ccccc2NC(=O)c2cc3ccccc3o2)CC1	0	0	-	0	-
COCc1cc(N2CCN(C(=O)OC(C)(C)C)C[C@@H]2C)ccc1N1CC[C@@H](O)C1	0	-	-	31.9	0
COC(=O)C1=C(C)N(Cc2ccc(C(F)(F)F)cc2)C(=NCc2ccccc2)NC1c1ccccc1 (configuration not stated)	0	-	-	33	48
Cc1ccc(S(=O)(=O)C[C@@H]2OC[C@H](C)N2S(=O)(=O)c2ccc(C)cc2)cc1	0	-	-	0	-
NNC(=O)c1ccc(Cn2cc(Br)cn2)o1	0	0	0	0	-
COc1ccc2nc3cccc(OC)c3nc2c1	0	0	0	0	-
COC(=O)[C@H](CC(C)C)N1Cc2nnn(Cc3ccc(C)cc3)c2-c2cc(F)ccc2S1(=O)=O	0	-	-	0	-
Cc1[nH]n(-c2ncc(-c3ccccc3)s2)c(=O)c1C(c1ccc(Cl)cc1)C(C#N)C#N (configuration not stated)	0	0	0	48.9	51.6
COc1ccccc1CNc1nc(NC(C)C)nc2ccsc12	0	-	-	0	-
Cc1ccc2nc(CSc3nc(C)cc(C)c3C#N)[nH]c2c1	0	0	0	44	0
N#Cc1ccc(NC(=O)OC2CCC23CCC(c2ccccc2)CC3)cc1 (configuration not stated)	0	-	-	0	-
CC1(C)Nc2ccc(O)cc2-c2c1ssc2=S	0	0	0	36.6	32.5
CN(C)c1ccc(C(=O)c2ccc(O)cc2O)cc1	0	0	0	0	-
CN(C)CCOc1ccc(-c2c(-c3ccsc3)sc3ccccc23)cc1	0	0	-	33.6	38.8
COc1cccc(NC(=O)CC2(CC(=O)O)CCCC2)c1	0	0	0	0	-
Nc1cc(N)cc(C(=O)c2ccccc2)c1	0	-	-	44.5	0
CCOCCCNC(=O)CN1C(=O)CSc2ccc(S(=O)(=O)N3CCOCC3)cc21	0	0	-	0	-
Nc1[nH]c(C(=O)c2ccccc2)c(-c2ccccn2)c1C(=O)c1c[nH]c2ccc(Br)cc12	0	-	-	0	-
CCN(Cc1ccccc1)c1ccc(/C=N/N=C(N)N)cc1	0	0	0	46.4	61.9
CC(C)(C)C(=O)/C=C/Nc1ccccc1O	0	0	0	30.5	0
Cc1[nH]n(-c2ccccc2)c(=O)c1C(C[N+](=O)[O-])c1ccc(Cl)cc1 (configuration not stated)	0	0	0	0	-
SMILES	SIAE inh	HTRA1 inhibitor	RBBP9 inh	ABHD4 inh	ABHD4 confirm
CC(CCc1ccc(O)cc1)NCCc1ccc(O)c(O)c1 (configuration not stated)	0	0	-	32.6	0
O=C(CN1C(=O)NC2(CCCCCCC2)C1=O)NCc1ccccc1Cl	0	0	-	0	-
CC(CN1CCN(Cc2ccccc2)CC1)c1ccccc1 (configuration not stated)	0	0	-	30	0
O=C1C=C(Nc2ccccc2O)c2ccccc2C1=O	0	0	0	47.7	0
CC1=NN(Cc2ccccc2)C(=O)C1C(c1ccc(Cl)cc1)C(C#N)C#N (configuration not stated)	0	0	0	83	0
CCCCCCCOC(=O)C[N+](C)(C)CCOC1CC2CCC1(C)C2(C)C (configuration not stated)	0	0	0	38	50
